In the library only some 3.7% were active in any assay of this set; here they are far more common.
procasp3 activ: activators of human procaspase-3 D3A mutant, primary screen, biochemical, absorbance, PC-3 D3A mutant, single concentration; activation, % at 8.5 µM; recombinant procaspase-3 D3A, Ac-DEVD-pNA absorbance 405 nm; hit rate 0.11% among 330,000;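 active = activation above the mean of all tested compounds plus 3 SD, cut at about 21% in these data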;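 note: 0% = DMSO alone and 100% = DMSO wells spiked with extra 5 µM PC-3 D3A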
Target sequence (P42574 whole entry D9A/D28A/D175A): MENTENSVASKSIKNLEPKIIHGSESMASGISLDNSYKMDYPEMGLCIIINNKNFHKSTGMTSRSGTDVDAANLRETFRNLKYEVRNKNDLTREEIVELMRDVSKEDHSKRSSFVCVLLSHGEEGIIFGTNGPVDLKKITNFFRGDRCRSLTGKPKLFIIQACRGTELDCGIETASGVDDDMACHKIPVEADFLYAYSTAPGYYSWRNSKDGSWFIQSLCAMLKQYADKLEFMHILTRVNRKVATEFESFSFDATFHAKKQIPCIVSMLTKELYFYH
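assay system = Procaspase-3 D3A mutant | signal = absorbance at 405 nm, 0 and 120 min | times = 1 h preincubation plus 2 h reaction at 25 °C | repeats = single replicate | read-out = % activation between DMSO and enzyme-spiked controls | medium = Zinc-free HEPES saline buffer with Triton X-100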
proCasp7 act: procaspase-7 activators, primary screen, counter-screen for procaspase-3 activator project, biochemical, absorbance, HTS, human | AID 463210, 2010 | Caspase-7 (Homo sapiens), P55210 | recombinant procaspase-7, Ac-DEVD-pNA absorbance 405 nm; D23A/D198A/D206A triple mutant, cannot self-cleave; scale: DMSO 0, 5 µM enzyme 100 | activation, % at 8.5 µM | hit rate 0.093% among 330,000;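 active = percent activation above the screen-wide mean plus 3 SD, cut at about 25% in these data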
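Assay system: Uncleavable procaspase-7 mutant enzyme / Input: 2 µM procaspase-7 mutant as dispensed / Dosing: single nominal 8.5 µM compound dose, 0.8% DMSO final / Timing: 1 h enzyme–compound preincubation and 2 h substrate reaction, both 25 °C / Detection: p-Nitroaniline absorbance at 405 nm, read at 0 and 120 min / Replication: singlicate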
aDG glyco up: activators of alpha-DG glycosylation, primary screen, uHTS, Pro5-aDG cells, AlphaScreen; alpha-DG glycosylation AlphaScreen (IIH6); 0% Pro5, 100% B10-LARGE cell signal; activation, % at 10 µM; hit rate 0.22% among 360,000; AID 624168, 2012;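 active = activation of at least 8% versus controls, or a plate z-score of at least 8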;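 note: Pro5 are CHO cells carrying HIG-tagged alpha-DG that lacks glycosylation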
MPTP inh: mitochondrial permeability transition pore inhibitors, primary screen, biochemical, isolated mouse mitochondria, absorbance | AID 602449, 2012 | inhibition, % at 10 µM | Ca2+ swelling absorbance, 30 min | hit rate 1.4% among 360,000;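 active = inhibition of 50% or more, scaled per plate between neutral and stimulator controls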;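 note: 0% = DMSO wells given calcium and 100% = 1 mM EGTA wells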
GRIN3A LBD mod: binders of NR3A ligand-binding domain, primary screen, biophysical, differential scanning fluorimetry, uHTS. Glutamate receptor ionotropic, NMDA 3A (GRIN3A) ligand-binding domain. NR3A LBD differential scanning fluorimetry, Tm shift; 0% = protein alone, 100% = glycine-bound protein. Tm shift relative to glycine control, % at 25 µM. hit rate 2.5% among 340,000. AID 1259313, 2017;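 active = melting temperature shift of at least 10% of the positive control shift, at one fixed dose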
MPTP counter: fluorescence retest of MPTP screen hits in isolated mitochondria, single concentration | shares compounds with MPTP inh | membrane potential, Rhodamine 123 fluorescence | inhibition, % at 10 µM | hit rate 78% among 5,000; in the data active = inhibition above about 22%;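 note: 0% = DMSO vehicle and 100% = positive control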
MPTP swell DR: mitochondrial permeability transition pore inhibitors, dose response, biochemical, absorbance, uHTS hits. shares compounds with MPTP inh. isolated mitochondria swelling. IC50, µM. hit rate 58% among 780. AID 651561, 2012; in the data active = IC50 below about 20 µM
MPTP counter DR: fluorescent counter-screen in isolated mitochondria, dose response, counter-screen for MPTP inhibitor project, biochemical, fluorescence, uHTS hits. shares compounds with MPTP inh. isolated mitochondria counterscreen, fluorescence read-out. IC50, µM. hit rate 49% among 780; in the data active = IC50 below about 80 µM
Active calls of the source: *; i = inactive; / = no result shown.

SMILES | procasp3 activ | proCasp7 act | aDG glyco up | MPTP inh | GRIN3A LBD mod | MPTP counter | others
Cc1onc(-c2ccccc2)c1C(=O)NC(=S)NNC(=O)c1ccccc1O | -2.6 | -7.7 | 1.0 | 95.4* | 0.7 | 11.5
COc1cc(NC(=S)NCCC(c2ccccc2)c2ccccc2)c(OC)cc1Cl | 3.6 | -0.7 | 0.1 | 96.7* | 23.9* | 80.8*
Cc1ccc(NC(=O)CSCC(=O)Nc2cc(S(=O)(=O)N3CCOCC3)ccc2OC(C)C)cc1 | / | / | -0.2 | 0.7 | 0.2 | /
COc1cc(NC(=O)NCCN2CCN(c3ccc(Cl)cc3)CC2)ccc1C | 4.1 | -7.0 | 2.0 | 69.8* | -11.1 | -6.2 | MPTP swell DR=>100;MPTP counter DR=73.2*
COCC(=O)N[C@H]1C=C[C@@H](CC(=O)OC)O[C@@H]1CO | / | / | 0.2 | -0.2 | / | /
O=C(Nc1nnc([C@H]2C[C@H](O)[C@@H](CO)O2)s1)c1ccc(Oc2ccccc2)cc1 | / | / | -0.3 | -0.4 | / | /
COc1ccc(-c2nc3cc(NC(=O)Cc4ccc(OC)c(OC)c4)ccc3o2)cc1 | -0.2 | 8.4 | 2.0 | 96.2* | -8.6 | 90.1*
Cc1noc(C)c1C(=O)Nc1sc(C)c(-c2ccccc2)c1C#N | -2.5 | 4.3 | 0.3 | 73.6* | -6.7 | 79.7*
O=C(NCc1cccc(C(F)(F)F)c1)c1cc(Cl)cc(Cl)c1 | 0.9 | 35.6* | 0.3 | 100.1* | 0.9 | 88.2*
COC(=O)c1ccc(C2N=C(c3cccs3)CC(c3ccccc3O)N2)cc1 (stereo unspecified) | 8.1 | 5.4 | 0.0 | 51.8* | -4.1 | 88.2*
NNC(=O)CSc1ncc(-c2ccccc2)[nH]1 | 2.1 | 14.5 | 0.8 | 0.6 | -1.0 | /
CCN1CCN(CCCNC(=O)CCc2nc(-c3ccc(OC)cc3)no2)CC1 | 3.1 | 1.4 | 0.9 | 3.6 | -0.8 | /
COc1ccc(NC(=O)Cn2nnc(C(=O)NCc3cccs3)c2N)cc1Cl | 1.0 | 5.4 | 0.0 | 0.0 | -0.7 | /
O=C(CCS(=O)(=O)Cc1ccc(Cl)cc1)NCCCN1CCN(c2ccccc2F)CC1 | 0.5 | 9.2 | 0.0 | 57.1* | 2.2 | -2.9 | MPTP swell DR=>100;MPTP counter DR=>80
CC(C)(C)c1ccc(S(=O)(=O)/N=C2\C=C(NS(=O)(=O)c3ccccc3)C(=O)c3ccccc32)cc1 | -4.3 | -4.7 | 0.1 | 99.3* | -0.9 | 25.1*
O=C(O)CC/C(=C\c1ccc(N2CCOCC2)c([N+](=O)[O-])c1)c1nc2ccccc2s1 | / | / | 0.1 | 1.1 | 4.5 | /
Cc1cccc(NC(=O)NC(C)CCc2ccccc2)c1 (stereo unspecified) | -3.8 | -16.8 | 0.4 | 63.6* | -5.4 | 73.2*
CN(Cc1ccc(F)cc1)C(=O)c1cc(COc2ccc(-n3cncn3)cc2)on1 | / | / | 1.3 | 9.0 | 2.5 | /
CCOC(=O)c1ccc(Nc2ccc(C(C)=O)cc2)cc1 | / | / | 0.2 | 0.6 | / | /
O=C(NCCN1C(=O)S/C(=C/c2cccnc2)C1=O)c1ccc(S(=O)(=O)N2CCCC2)cc1 | / | / | 0.0 | -0.4 | 2.8 | /
CCCC(=O)N1CCCC(c2cc(C(=O)Nc3ccccc3)no2)C1 (stereo unspecified) | / | / | 0.0 | 0.6 | / | /
Cc1ccccc1S(=O)(=O)N(C)C[C@@H]1OCc2ccccc2-c2c(n(C)c3ccccc23)C(=O)N([C@H](C)CO)C[C@@H]1C | / | / | 0.5 | -1.0 | / | /
CC(=O)Nc1ccc(S(=O)(=O)Oc2ccc(N3C(=O)C4CCCCC4C3=O)cc2)cc1 (stereo unspecified) | -5.7 | -1.7 | 0.4 | 82.8* | 5.2 | 52.3*

Screens as filed in PubChem BioAssay.
